{
  "source": "ChEMBL document CHEMBL1130279",
  "about": "(J Med Chem, 1997)",
  "key": {"[1]": {"target": "T1, Sodium-dependent dopamine transporter (Rattus norvegicus, UniProt P23977)", "T1 sequence (P23977 whole entry)": "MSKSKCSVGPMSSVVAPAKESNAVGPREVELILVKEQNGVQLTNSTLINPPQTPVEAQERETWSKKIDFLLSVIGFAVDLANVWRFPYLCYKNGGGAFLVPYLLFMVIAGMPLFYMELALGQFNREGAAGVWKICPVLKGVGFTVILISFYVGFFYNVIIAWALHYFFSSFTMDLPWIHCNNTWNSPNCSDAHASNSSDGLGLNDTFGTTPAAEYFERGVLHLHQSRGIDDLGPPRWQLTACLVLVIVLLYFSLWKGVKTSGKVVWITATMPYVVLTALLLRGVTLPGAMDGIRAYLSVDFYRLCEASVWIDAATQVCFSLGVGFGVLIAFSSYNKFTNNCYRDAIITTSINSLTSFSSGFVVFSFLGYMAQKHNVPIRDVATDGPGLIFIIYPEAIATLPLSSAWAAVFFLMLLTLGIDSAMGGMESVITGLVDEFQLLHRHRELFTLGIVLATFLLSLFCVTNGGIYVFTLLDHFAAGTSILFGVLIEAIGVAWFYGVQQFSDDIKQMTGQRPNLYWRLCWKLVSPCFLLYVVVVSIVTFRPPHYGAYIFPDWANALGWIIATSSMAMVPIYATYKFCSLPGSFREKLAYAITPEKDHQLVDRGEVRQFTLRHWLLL", "test": "Displacement of [3H]WIN-35428 from dopamine transporter in rat caudate putamen tissue", "type": "tissue-based", "method_in_brief": "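Compounds were tested as oxalate salts unless noted; some were hydrochloride or fumarate. Values are mean ± SEM of three experiments, each run in triplicate.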"}, "Rattus norvegicus": {"species_on_record": "Rattus norvegicus", "test": "Compound was evaluated for its ability to inhibit uptake of [3H]-dopamine into rat caudate putamen tissue", "type": "functional"}, "[2]": {"target": "T1, Sodium-dependent dopamine transporter", "test": "Compound was evaluated for its ability to displace [3H]WIN-35428 from dopamine transporter in rat caudate putamen tissue", "type": "tissue-based"}, "[3]": {"details": "Rattus norvegicus, Caudate-putamen"}},
  "data": [
    {"smiles": "CCC1CC2C(CC(=O)OC)C(Cc3ccccc3)CC1N2C", "note": "(stereo in doubt; 21c)", "values": [
      {"measurement": "Ki", "setting": "[1]", "value": 3.11, "unit": "µM"}
    ]},
    {"smiles": "COC(=O)C[C@H]1C2C[C@@H](Cc3ccccc3)C(C[C@@H]1Cc1ccccc1)N2C", "note": "(stereo partly specified)", "values": [
      {"measurement": "Ki", "setting": "[1]", "value": 7.59, "unit": "µM"}
    ]},
    {"smiles": "CCC[C@H]1CC2[C@@H](CC(=O)OC)[C@@H](Cc3ccccc3)CC1N2C", "note": "(stereo in doubt; 20d)", "values": [
      {"measurement": "Ki", "setting": "[1]", "value": 7.24, "unit": "µM"}
    ]},
    {"smiles": "CCCC[C@@H]1CC2[C@@H](CC(=O)OC)[C@@H](Cc3ccccc3)CC1N2C", "note": "(stereo in doubt; 20e)", "values": [
      {"measurement": "Ki", "setting": "[1]", "value": 19.7, "unit": "µM"}
    ]},
    {"smiles": "CCCC[C@@H]1CC2[C@@H](CC(=O)OC)[C@@H](Cc3ccccc3)CC1N2C", "note": "(stereo in doubt; 19e)", "values": [
      {"measurement": "Ki", "setting": "[1]", "value": 8.58, "unit": "µM"}
    ]},
    {"smiles": "COC(=O)CC1C(Cc2ccccc2)CC2CCC1N2C", "note": "(stereo unspecified)", "values": [
      {"measurement": "Ki", "setting": "[1]", "value": 0.033, "unit": "µM"},
      {"measurement": "IC50", "setting": "Rattus norvegicus", "value": 161, "unit": "nM"}
    ]},
    {"smiles": "COC(=O)CC1=C(Cc2ccccc2)CC2C(Cc3ccccc3)CC1N2C", "note": "(stereo unspecified)", "values": [
      {"measurement": "Ki", "setting": "[1]", "value": 4.83, "unit": "µM"}
    ]},
    {"smiles": "COC(=O)CC1C(Cc2ccccc2)CC2CCC1N2C", "note": "(stereo in doubt; 20a)", "values": [
      {"measurement": "IC50", "setting": "Rattus norvegicus", "value": 457, "unit": "nM"}
    ]},
    {"smiles": "COC(=O)C[C@H]1C2C[C@@H](C)C(C[C@@H]1Cc1ccccc1)N2C", "note": "(stereo in doubt; 21b)", "values": [
      {"measurement": "Ki", "setting": "[1]", "value": 0.057, "unit": "µM"},
      {"measurement": "IC50", "setting": "Rattus norvegicus", "value": 107, "unit": "nM"}
    ]},
    {"smiles": "CCC1CC2C(CC(=O)OC)C(Cc3ccccc3)CC1N2C", "note": "(stereo in doubt; 22c)", "values": [
      {"measurement": "Ki", "setting": "[1]", "value": 6.21, "unit": "µM"}
    ]},
    {"smiles": "COC(=O)CC1C(Cc2ccccc2)CC2C(Cc3ccccc3)CC1N2C", "note": "(stereo unspecified)", "values": [
      {"measurement": "Ki", "setting": "[1]", "value": 3.08, "unit": "µM"}
    ]},
    {"smiles": "COC(=O)C[C@@H]1C2C[C@@H](Cc3ccccc3)C(C[C@@H]1Cc1ccccc1)N2C", "note": "(stereo partly specified)", "values": [
      {"measurement": "Ki", "setting": "[1]", "value": 3.08, "unit": "µM"}
    ]},
    {"smiles": "CCCC1CC2C(CC(=O)OC)C(Cc3ccccc3)CC1N2C", "note": "(stereo in doubt; 22d)", "values": [
      {"measurement": "Ki", "setting": "[1]", "value": 57.3, "unit": "µM"}
    ]},
    {"smiles": "COC(=O)C[C@@H]1C2C[C@H](C)C(C[C@@H]1Cc1ccccc1)N2C", "note": "(stereo partly specified)", "values": [
      {"measurement": "Ki", "setting": "[1]", "value": 0.211, "unit": "µM"}
    ]},
    {"smiles": "CC[C@@H]1CC2[C@@H](CC(=O)OC)[C@@H](Cc3ccccc3)CC1N2C", "note": "(stereo in doubt; 19c)", "values": [
      {"measurement": "Ki", "setting": "[1]", "value": 0.307, "unit": "µM"}
    ]},
    {"smiles": "CCCC1CC2C(CC(=O)OC)C(Cc3ccccc3)CC1N2C", "note": "(stereo in doubt; 21d)", "values": [
      {"measurement": "Ki", "setting": "[1]", "value": 5.85, "unit": "µM"}
    ]},
    {"smiles": "COC(=O)C[C@H]1C2C[C@@H](C)C(C[C@@H]1Cc1ccccc1)N2C", "note": "(stereo in doubt; 22b)", "values": [
      {"measurement": "Ki", "setting": "[1]", "value": 0.294, "unit": "µM"},
      {"measurement": "IC50", "setting": "Rattus norvegicus", "value": 532, "unit": "nM"}
    ]},
    {"smiles": "COC(=O)[C@@H]1C2CC[C@H](C[C@@H]1c1ccccc1)N2C", "values": [
      {"measurement": "IC50", "setting": "[2]", "value": 314, "unit": "nM"},
      {"measurement": "IC50", "setting": "Rattus norvegicus; [3]", "value": 373, "unit": "nM"}
    ]},
    {"smiles": "CC[C@@H]1CC2[C@@H](CC(=O)OC)[C@@H](Cc3ccccc3)CC1N2C", "note": "(stereo in doubt; 20c)", "values": [
      {"measurement": "Ki", "setting": "[1]", "value": 1.15, "unit": "µM"}
    ]},
    {"smiles": "COC(=O)C[C@@H]1C2CCC(C[C@@H]1Cc1ccccc1)N2C", "note": "(stereo partly specified)", "values": [
      {"measurement": "IC50", "setting": "Rattus norvegicus; [3]", "value": 94, "unit": "nM"}
    ]},
    {"smiles": "COC(=O)CC1C(Cc2ccccc2)CC2CCC1N2C", "note": "(single isomer, unassigned; (+))", "values": [
      {"measurement": "Ki", "setting": "[1]", "value": 0.06, "unit": "µM"},
      {"measurement": "IC50", "setting": "Rattus norvegicus", "value": 208, "unit": "nM"}
    ]}
  ]
}
